Screening results as filed in PubChem BioAssay.
Measles CPE: compounds protecting cells from measles virus cytopathic effect, primary screen, measles RdRp inhibitor project, single point, MLSMR library, absorbance | Measles virus-infected cells, CPE protection | protection (pct of control), % at 4 µM | 140,000 tested, 1.5% active | AID 841, 2007; in the data active = protection mostly above about 24%, no sharp cut-off; inactive = mostly below about 26%
INS promoter inh: inhibitors of insulin promoter-driven GFP, primary screen, imaging, TRM-6 cells (human fetal islet line), eGFP reporter, cell count; 130,000 tested, 0.9% active; reporter expression induced with tamoxifen; inhibition, % at 2 µM; AID 1273, 2008;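 active = inhibition above the mean plus 3 SD, with well images judged a real hit on visual review, cut at about 60% in these data, passing the limit was not always enough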
RAM inhibit: inhibitors of the yeast RAM network, primary screen, dse1pr::URA3 reporter, 5-FOA selection | S. cerevisiae dse1pr::URA3 reporter, 5-FOA growth OD615, 2 d; analog-sensitive cbk1-as2 kinase mutant strain | inhibition, % at 50 µM | 190,000 tested, 1.8% active;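 active = inhibition above a set limit, 3 SD over mean compound inhibition, cut at about 8.4% in these data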;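 also: 0% = DMSO-only wells with no growth and 100% = 10 µM 1-NA-PP1 full growth; inhibition rescues growth on 5-FOA so higher OD means more RAM inhibition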
Yeast growth inh: growth inhibitors of yeast BB579 in restrictive medium, primary screen, yeast lifespan-shortening project, S. cerevisiae. 140,000 tested, 0.51% active. OD615, 48 h. inhibition, % at 10 µM;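 active = inhibition above a set limit, 3 SD over the mean compound inhibition, cut at about 44% in these data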
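System: Saccharomyces cerevisiae DeaD strain BB579, replicative lifespan model yeast. Buffer or medium: restrictive glucose-based CSMM-D medium. Doses: one dose, 10 µM compound with 0.25% DMSO. Timing: 4 h preincubation and 48 h exposure at 30 °C. Detection: turbidity as optical density at 615 nm. Benchmarks: amphotericin B 10 µg/mL, positive.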
Mdm2 ligase inh: MDM2-luciferase reporter signal enhancers, primary screen, MDM2 E3 ligase inhibitor project, cell-based, luminescence, 1536-well | E3 ubiquitin-protein ligase Mdm2 (Homo sapiens), Q00987 | cell-based MDM2 ubiquitination luciferase reporter, 2 h; 0 = plate control, 100 = twice control, blank-subtracted | signal enhancement, % at 5 µM | 210,000 tested, 0.11% active;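 active = signal enhancement of 30% or more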;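 also: luminescence tracks abundance of the self-degrading MDM2-luciferase fusion protein; higher signal means inhibition of MDM2 E3 ligase activity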
Target sequence (Q00987 whole entry, looked up, the tested form may be a part): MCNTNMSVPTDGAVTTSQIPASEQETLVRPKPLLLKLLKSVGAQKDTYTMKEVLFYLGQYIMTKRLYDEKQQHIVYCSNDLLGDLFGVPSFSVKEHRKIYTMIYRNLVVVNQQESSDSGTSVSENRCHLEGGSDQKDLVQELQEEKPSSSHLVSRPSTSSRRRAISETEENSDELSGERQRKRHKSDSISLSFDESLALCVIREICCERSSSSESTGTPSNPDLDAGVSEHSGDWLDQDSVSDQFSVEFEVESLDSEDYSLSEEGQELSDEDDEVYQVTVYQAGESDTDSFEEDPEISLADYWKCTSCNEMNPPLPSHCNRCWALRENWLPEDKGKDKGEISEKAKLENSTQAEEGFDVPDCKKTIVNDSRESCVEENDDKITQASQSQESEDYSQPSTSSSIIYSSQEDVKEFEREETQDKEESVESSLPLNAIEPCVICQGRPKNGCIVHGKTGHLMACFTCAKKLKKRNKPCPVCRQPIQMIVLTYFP
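Buffer or medium: Cells held in DMEM | Assay system: Stable mammalian line carrying autodegrading MDM2–luciferase fusion reporter | Quantity: 2000 cells/well | Times: 4 h settle plus 2 h compound, 37 °C | Doses: One concentration, 5 µM, with 0.2% DMSO | Technique: Luminescence with SteadyLite reagent, 15 min at room temperature | Benchmarks: Plate controls and plate blanks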
Yeast lifespan up: compounds extending yeast replicative lifespan, primary screen, S. cerevisiae, OD615. inhibition of the nicotinamide effect, % at 10 µM. S. cerevisiae growth with nicotinamide; deaD strain in restrictive glucose medium. AID 775, 2007. 130,000 tested, 0.68% active;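 active = inhibition above a set limit, placed 3 SD over the median of all compounds, cut at about 26% in these data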;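 also: 0% = nicotinamide-treated wells and 100% = cells grown without nicotinamide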
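Assay system: engineered S. cerevisiae DeaD replicative-lifespan strain, galactose-grown log-phase cells; medium: restrictive CSMM-D dextrose medium; also added: nicotinamide, 1.5 mM, co-present with compound; schedule: 48 h compound exposure at 30 °C, humidified; detection: absorbance at 615 nm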
* = called active by the depositor; nt = not tested or not shown. Compounds with a hit are over-represented: about 4% of the library has one in this group of screens.

SMILES	Measles CPE	INS promoter inh	RAM inhibit	Yeast growth inh	Mdm2 ligase inh	Yeast lifespan up
COc1ccc(C(C)=O)cc1CSc1nc2ccccc2c(=O)n1-c1ccccc1	4.4	nt	1.9	-37.6	-16.8	2.4
O=C(NNc1ccc([N+](=O)[O-])cc1)C1CC2CCCC(C1)C2=O (stereo not given)	2.2	46.7	0.5	-39.4	-7.2	-1.7
COc1cccc(OC)c1C(=O)Nc1cc(C)nn1-c1nc2ccccc2[nH]1	nt	68.4*	2.3	nt	-14.6	nt
Cc1nc2c3cc(F)ccc3n(Cc3ccc(F)cc3)c2s1	14.8	76.7*	3.0	6.6	nt	0.3
N/C(=N\OC(=O)COc1ccc2ccccc2c1Br)c1cccnc1	nt	nt	-1.7	nt	nt	nt
Cc1cc(Cl)ccc1OCC(=O)OCC(=O)Nc1ccc(F)c([N+](=O)[O-])c1	22.4	-57.1	9.2*	-21.4	-2.8	-5.2
COc1ccc(C2C(C(C)=O)=C(C)N=c3s/c(=C\c4cc(C)n(C)c4C)c(=O)n32)c(OC)c1 (stereo not given)	7.7	nt	8.4*	-38.0	-11.1	-5.7
NCCCCc1cn(CC(=O)N2CCNCC2)nn1	nt	nt	3.4	nt	nt	nt
CC(=O)Nc1nc(C)c(Oc2ccccc2)c(=O)[nH]1	6.5	0.0	0.3	-40.0	-10.0	81.4*
O=C1CC(c2ccccc2)CC(=O)C1Sc1ccc(Cl)cc1 (stereo not given)	23.4	1.6	1.8	-3.4	-2.0	39.6*
N#CC(C(=O)OC1CCCCC1)c1nc2ccccc2nc1N1CCOCC1 (stereo not given)	12.0	-38.5	2.9	-26.7	-2.6	7.1
COc1nc(N(CC(N)=O)S(=O)(=O)c2ccccc2)nc(C)c1Cl	28.9*	7.7	3.3	-10.7	nt	nt
O=C(O)CCCCCn1c(SCc2cc(=O)n3cc(Cl)ccc3n2)nc2ccsc2c1=O	4.8	42.9	4.1	-41.7	-11.1	-0.8
Cc1ccc2c(Cl)c(C)c(N3CCCC3)nc2n1	4.1	76.7*	1.2	-5.5	-14.3	-4.8
O=C(CSc1nnc(SCc2ccccc2)s1)N/N=C/C=C/c1ccccc1[N+](=O)[O-]	11.0	nt	-0.5	-11.6	-6.3	-6.1
COc1cc2c(cc1NC(=S)NC(=O)/C=C/c1ccc(OC)c(OC)c1)oc1ccccc12	53.4*	24.0	-0.8	-3.4	5.2	-6.9
O=C(NCc1cccnc1)C1CCN(C(=O)c2ccc(Cl)cc2Cl)CC1	35.5*	31.4	0.9	-6.6	5.2	-9.4
COc1cccc(-n2c(Cc3cc(=O)[nH]c(=O)[nH]3)nnc2SCc2cccnc2)c1	44.2*	nt	0.7	-5.8	-16.1	-3.3
Cc1cc(C(=O)N/N=C/c2cccc([N+](=O)[O-])c2)c(C)o1	33.5*	-2.4	2.8	-58.3	-6.4	-14.1
Cc1sc(NC(=S)NC(=O)C(C)(C)C)c(C(N)=O)c1C	26.9	nt	7.9	-41.4	-17.9	9.0
CCc1nnc(NS(=O)(=O)c2ccc(NC(=S)NC(=O)/C=C/c3ccccc3)cc2)s1	62.9*	44.4	3.5	-1.1	-2.1	-1.3
CCN1C(=O)CSc2ccc(C(=O)NCc3ccc(OC)cc3)cc21	36.3*	nt	0.2	-9.9	-1.9	-6.9
Cc1ccc(C(=O)N/C(=C\c2ccc3c(c2)OCO3)C(=O)Nc2ccc(C(=O)O)cc2)cc1	nt	nt	1.8	nt	-9.1	nt
CC(C)=CCCC(C)NC(=O)NC1CCCCC1 (stereo not given)	26.8*	52.8	-0.6	-6.2	1.6	nt
Cn1c(=O)c2cc(S(=O)(=O)NC(C(=O)N3CCCCCC3)c3ccccc3)ccc2n(C)c1=O (stereo not given)	7.8	nt	-0.5	14.0	-9.0	-1.8
SMILES	Measles CPE	INS promoter inh	RAM inhibit	Yeast growth inh	Mdm2 ligase inh	Yeast lifespan up
Cc1ccc(N=Cc2cccc(O)c2O)c(C)c1	41.8	nt	2.2	96.9*	-3.2	-21.1
CCCCCCN1C=CC=C/C1=C\C=C(C#N)C#N	nt	nt	nt	nt	-4.8	nt
NC(=O)c1nsc(C(=O)N(CCc2ccccc2)C(C(=O)NC2CCCC2)c2ccco2)c1N (stereo not given)	5.5	-17.4	8.7*	-54.2	-15.1	-10.4
O=C(O)CSc1nc(-c2ccccc2)nc2c1oc1ccccc12	nt	-50.0	9.8*	-32.8	-27.9	-8.9
CC(NC(=O)c1ccc(F)cc1)c1ccccc1 (stereo not given)	37.6*	43.3	1.2	18.8	0.9	-14.3
COc1cccc(NC(=O)[C@H](C)NC(=O)C2CCN(S(=O)(=O)c3ccc(C)cc3)CC2)c1	nt	nt	nt	nt	-13.1	nt
O=C(Nc1cccc([N+](=O)[O-])c1)c1ccncc1	5.5	38.8	4.7	-24.6	-10.7	-1.4
CC1=Nc2nc(N3CCCCC3)c(C#N)c3c4c(nc(c23)N1)N(c1ccc(C(C)C)cc1)C(=O)C4	6.0	4.0	9.3*	-48.2	-4.2	4.6
O=C(NCc1cccc(C(F)(F)F)c1)c1cccc(S(=O)(=O)NCc2ccccc2)c1	18.9	-3.1	2.9	-27.3	-34.5	7.5
Cc1sc2nc(SCC(=O)NCc3cccs3)[nH]c(=O)c2c1C	5.8	90.9*	0.9	-34.2	-7.3	-22.9
O=[N+]([O-])c1ccc(-c2cnc(SC(c3ccccc3)c3ccccc3)[nH]2)cc1	7.1	nt	9.5*	-34.0	-8.2	-2.3
N/C(Cc1ccc([N+](=O)[O-])cc1)=N\OC(=O)c1ccc(Br)o1	3.4	71.4*	0.7	-26.4	-5.2	1.5
Cc1ccccc1N=Cc1cccc(O)c1O	11.9	0.0	-0.4	97.3*	-5.4	-10.8
CCOc1cc(N2CCOCC2)c(OCC)cc1NC(=O)c1ccc(OCc2c(C)noc2C)c(OC)c1	25.9	-9.7	8.7*	-54.4	nt	1.8
O=C(NCc1ccccc1C(F)(F)F)C1CC(c2ccccc2[N+](=O)[O-])=NO1 (stereo not given)	17.0	-53.3	1.4	-27.8	-7.0	-7.2
Cn1ncc2c(N3CCN(c4ccc(Cl)c(Cl)c4)CC3)ncnc21	nt	nt	2.2	nt	-45.7	nt
O=C(NCc1ccco1)c1cc([N+](=O)[O-])ccc1Cl	nt	nt	2.6	nt	-18.5	nt
Nc1cccc2c1C(=O)N(C(=O)c1cccc(S(=O)(=O)N3CCCCCC3)c1)C2=O	7.0	-60.9	0.8	-25.1	-20.0	28.0
CC(C)N(C)CCOC(=O)C1COc2ccccc2O1 (stereo not given)	nt	nt	nt	nt	-7.6	nt
CCOC(=O)c1cnc(SC)nc1Oc1cccc(NS(=O)(=O)c2ccc(F)cc2)c1	4.8	45.0	9.8*	-33.2	-11.3	2.3
Cc1ccc2c(CC(=O)Nc3nc(C)cs3)coc2c1	1.7	53.9	1.6	-11.2	1.7	-15.9
NC(=O)/C(=N\OC(=O)c1ccco1)c1nc(-c2ccc(Br)cc2)cs1	3.1	23.5	4.0	-19.8	-7.0	-23.4
O=C(COC(=O)CCCNC(=O)c1ccc(Cl)cc1)NC1CC1	47.6*	nt	-0.3	5.5	-14.2	-8.1
CN(C[C@H](Cc1ccccc1)N(C[C@H](Cc1cccc2ccccc12)N(CCc1ccccc1)N=O)N=O)N=O	nt	nt	nt	nt	13.8	nt
CCOc1ccc(C2NC(=O)C(C#N)=C(S)N2c2ccc(OC)cc2)cc1OC (stereo not given)	6.8	80.0*	0.7	-13.5	-3.8	-6.8
